Reference: ChEMBL document CHEMBL4837193 (Eur J Med Chem, 2021)

Assays:
HeLa = assay: Antiproliferative activity against human HeLa cells assessed as cell growth inhibition after 48 hrs by MTT assay; type: functional, cell-based
Outline: (§1)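 Cells grown at 37 °C with CO2 in RPMI-1640 or DMEM plus 10% FBS. Seeded at 2 × 10³ per well, attached 24 h, then medium changed. Compound exposure 48 h at 37 °C, DMSO 0.1% as vehicle. MTT added and incubated a further 4 h. Crystals dissolved, absorbance read at 570 nm. IC50 from curve fitting, mean ± SD of three independent experiments.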

HepG2 = assay: Antiproliferative activity against human HepG2 cells assessed as cell growth inhibition after 48 hrs by MTT assay; type: functional, cell-based; conditions: HepG2, 48 h; outline: as §1
A549 = assay: Antiproliferative activity against human A549 cells assessed as cell growth inhibition after 48 hrs by MTT assay; type: functional, cell-based; conditions: A549, 48 h; outline: as §1
HT-29 = assay: Antiproliferative activity against human HT29 cells assessed as cell growth inhibition after 48 hrs by MTT assay; type: functional, cell-based; conditions: HT-29, 48 h
HCT-116 = assay: Antiproliferative activity against human HCT-116 cells assessed as cell growth inhibition after 48 hrs by MTT assay; type: functional, cell-based; conditions: HCT-116, 48 h; outline: as §1
HEK293 = assay: Antiproliferative activity against human HEK293 cells assessed as cell growth inhibition after 48 hrs by MTT assay; type: cell-based; conditions: HEK293, 48 h; outline: as §1
T47D = assay: Antiproliferative activity against human T47D cells assessed as cell growth inhibition after 48 hrs by MTT assay; type: functional, cell-based
Tubulin (Homo sapiens) = Tubulin (Homo sapiens) (UniProt P68371+Q9H4B7+P0DPH7+P68366+Q13509+Q71U36+P04350+Q3ZCM7+P07437+P68363+Q9BQE3+Q6PEY2+Q13885+Q9BVA1+Q9BUF5); assay: Inhibition of tubulin polymerization (unknown origin) at 10 uM measured after 30 mins every 1 min for 20 mins by spectrophotometric method; type: protein-complex assay
Outline: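 Tubulin at 2 mg/mL in PEM buffer (100 mM PIPES pH 6.9, 1 mM MgCl2, 1 mM EGTA, 5% glycerol) preincubated on ice with compound or DMSO, then GTP added. After 0.5 h, A340 read every 1 min for 20 min at 37 °C. Plateau values used. Single-point inhibition at 10 µM; IC50 is the concentration halving polymerization at 20 min, mean ± SD of three experiments.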

Tubulin = assay: Inhibition of tubulin polymerization (unknown origin) measured afer 30 mins every 1 min for 20 mins by spectrophotometric method; type: protein-complex assay, Homo sapiens
Outline: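 Tubulin at 2 mg/mL in PEM buffer (100 mM PIPES pH 6.9, 1 mM MgCl2, 1 mM EGTA, 5% glycerol) preincubated on ice with compound or DMSO, then GTP added. After 0.5 h, A340 read every 1 min for 20 min at 37 °C. Plateau values used.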

## COc1cc(-c2nc3nccc(-c4ccc(Cl)c(Cl)c4)n3n2)cc(OC)c1OC
HeLa
  IC50: > 30 µM

## COc1ccc(-c2ccnc3nc(-c4cc(OC)c(OC)c(OC)c4)nn23)cc1N
HepG2
  IC50: 41.2 µM
A549
  IC50: > 100 µM
HT-29
  IC50: 11.5 µM
HCT-116
  IC50: 91.1 µM
HEK293
  IC50: > 100 µM
T47D
  IC50: > 100 µM
Tubulin (Homo sapiens)
  inhibition: 12%
HeLa
  IC50: 0.4 µM

## COc1ccc(-c2ccnc3nc(-c4cc(OC)c(OC)c(OC)c4)nn23)cc1OC
HeLa
  IC50: > 30 µM

## COc1cc(-c2nc3nccc(-c4cc(OC)c(OC)c(OC)c4)n3n2)cc(OC)c1OC
HeLa
  IC50: > 30 µM

## COc1cc(-c2nc3nccc(-c4cccc5ccccc45)n3n2)cc(OC)c1OC
HeLa
  IC50: 28.6 µM

## COc1cc(-c2nc3nccc(-c4ccc(C(F)(F)F)cc4)n3n2)cc(OC)c1OC
HeLa
  IC50: > 30 µM

## COc1ccc(/C=C\c2cc(OC)c(OC)c(OC)c2)cc1O [COMBRETASTATIN A4]
HepG2
  IC50: 5.29 µM
T47D
  IC50: 0.027 µM

## COc1ccc(-c2ccnc3nc(-c4cc(OC)c(OC)c(OC)c4)nn23)cc1F
HeLa
  IC50: > 30 µM

## COc1ccc(-c2nc3nccc(-c4cc(OC)c(OC)c(OC)c4)n3n2)cc1N
HepG2
  IC50: 21.1 µM
Tubulin
  IC50: 12.2 µM
A549
  IC50: 18.9 µM
HT-29
  IC50: 83 µM
HCT-116
  IC50: > 100 µM
HEK293
  IC50: > 100 µM
T47D
  IC50: 6.51 µM
Tubulin (Homo sapiens)
  inhibition: 49%
HeLa
  IC50: 0.11 µM

## COc1cc(-c2nc3nccc(-c4ccc(C)cc4)n3n2)cc(OC)c1OC
HeLa
  IC50: > 30 µM

## COc1cc(-c2nc3nccc(-c4cccs4)n3n2)cc(OC)c1OC
HeLa
  IC50: > 30 µM

## COc1ccc(-c2ccnc3nc(-c4cc(OC)c(OC)c(OC)c4)nn23)cc1
HeLa
  IC50: > 30 µM

## COc1ccc(-c2ccnc3nc(-c4cc(OC)c(OC)c(OC)c4)nn23)cc1Cl
HeLa
  IC50: > 30 µM

## COc1cc(-c2nc3nccc(-c4cc5ccccc5oc4=O)n3n2)cc(OC)c1OC
HeLa
  IC50: > 30 µM
